Screens: PubChem BioAssay, Broad Institute
T cruzi growth-1 – T. cruzi proliferation inhibition. T. cruzi beta-gal in NIH3T3, GalScreen luminescence, 90 h. inhibition, % at 8.34 µM. 77,000 compounds, 5.9% hits. AID 624255;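 active = mean inhibition above about 93%, with at least 55% of replicates each passing it, limit read from the data, passing the limit was not always enough; inconclusive = only one of those two conditions holds; inactive = neither condition holds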
KDM4C inh – KDM4C (human) demethylase inhibition; GST-KDM4C 2-372, H3K9me3 peptide, LANCE TR-FRET; inhibition, % at 12.5 µM; 96,000 compounds, 0.15% hits;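 active = mean replicate inhibition above about 25%, with at least 55% of replicates also reaching it, limit read from the data, passing the limit was not always enough; inconclusive = only one of those two conditions met; inactive = neither condition met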
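Material: N-terminal GST-fused human GASC-1 (KDM4C) fragment, residues 2-372. Input: 10 nM enzyme. Incubation: enzyme reaction 30 min, then detection 60 min, both room temperature. Doses: one test concentration per compound. Read-out basis: inhibition from TR-FRET ratio decrease. Detection: LANCE TR-FRET, excitation 340 nm, emissions 618 and 671 nm.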
Pf Dd2 growth – blocks growth of Plasmodium falciparum Dd2 parasites | P. falciparum Dd2 growth, SYBR Green, 72 h; hits give low values | activity change, % at 10 µM | 94,000 compounds, 2.3% hits | AID 1159554; in the data active = activity change below about -80%; inconclusive = no clear call, values can overlap the other calls
IDH1 mut inh – IDH1 R132H (human) inhibition | O75874 | IDH1 R132H reductase, diaphorase/resazurin fluorescence, 60 min | inhibition, % at 10 µM | 70,000 compounds, 0.18% hits; in the data active = inhibition above about 34%; inconclusive = no clear call, values can overlap the other calls; inactive = below about 11%;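 also: 0% = DMSO and 100% = no enzyme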
Target sequence (O75874 whole entry R132H): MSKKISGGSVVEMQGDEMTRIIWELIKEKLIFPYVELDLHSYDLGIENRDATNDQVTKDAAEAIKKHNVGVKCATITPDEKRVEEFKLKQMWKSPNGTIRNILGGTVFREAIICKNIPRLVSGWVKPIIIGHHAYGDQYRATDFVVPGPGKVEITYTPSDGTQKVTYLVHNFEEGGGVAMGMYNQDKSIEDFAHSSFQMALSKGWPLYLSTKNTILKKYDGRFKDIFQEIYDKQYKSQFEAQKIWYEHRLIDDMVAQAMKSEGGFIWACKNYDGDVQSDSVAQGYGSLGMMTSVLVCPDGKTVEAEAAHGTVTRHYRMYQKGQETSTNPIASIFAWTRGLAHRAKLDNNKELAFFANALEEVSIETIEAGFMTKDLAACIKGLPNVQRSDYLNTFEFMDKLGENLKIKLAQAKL
T cruzi growth-2 – Trypanosoma cruzi proliferation inhibition; shares compounds with T cruzi growth-1; T. cruzi beta-gal in NIH3T3, GalScreen luminescence, 90 h; inhibition, % at 8.35 µM; 5,600 compounds, 72% hits; AID 651739;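 active = mean replicate inhibition above about 95% and at least 55% of replicates individually reaching it, limit read from the data; inconclusive = only one of the two criteria is met; inactive = neither criterion is met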
T cruzi growth-3 – blocks T. cruzi growth in NIH3T3 host cells | shares compounds with T cruzi growth-1 | T. cruzi beta-gal in NIH3T3, GalScreen luminescence, 90 h | inhibition, % at 2.09 µM | 5,600 compounds, 21% hits;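 active = mean inhibition above about 95%, with at least 55% of replicates also reaching it, limit read from the data; inconclusive = meets just one of the two conditions; inactive = meets neither condition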;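 also: plate controls were neutral control median for no effect and positive control median for full effect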
NIH3T3 tox – cytotoxicity in mouse NIH/3T3 fibroblasts; shares compounds with T cruzi growth-1; NIH/3T3 viability, CellTiter-Glo ATP luminescence, 90 h; cytotoxicity (signal decrease), % at 8.35 µM; 5,600 compounds, 14% hits;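 active = mean signal decrease across replicates above about 35% based on untreated-well scatter, with enough replicates individually passing, limit read from the data; inconclusive = no rule stated though some were filed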;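 also: 0% = median of neutral control wells and 100% = median of positive control wells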
3T3 cytotox 2 – kills mouse NIH/3T3 fibroblasts. shares compounds with T cruzi growth-1. NIH/3T3 viability, CellTiter-Glo ATP luminescence, 90 h. inhibition, % at 24.9 µM. 5,600 compounds, 56% hits;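 active = mean loss of cell viability signal at or above a set limit, and enough replicates individually reaching it; inconclusive = meets only the mean limit or only the replicate share; inactive = meets neither condition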;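 also: 0% = median of neutral control wells and 100% = median of positive control wells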
Active calls of the source: *; u = inconclusive; x = no result shown. Sampled rows, rich in hits. Any-hit rate of the full collection: about 5.9%.

SMILES	T cruzi growth-1	KDM4C inh	Pf Dd2 growth	IDH1 mut inh	T cruzi growth-2	T cruzi growth-3	NIH3T3 tox	3T3 cytotox 2
C[C@@H]1CN([C@H](C)CO)C(=O)c2cc(NS(=O)(=O)c3ccc(F)cc3)ccc2O[C@@H](C)CCCCO[C@H]1CN(C)C(=O)C1CCCCC1	u	-3	-61	x	101*	63	-7	-6
C[C@@H]1CCCCO[C@@H](CN(C)C(=O)C2CCCCC2)[C@@H](C)CN([C@@H](C)CO)C(=O)c2cc(NC(=O)Nc3ccc(C(F)(F)F)cc3)ccc2O1	120*	0	u	x	96*	117*	38*	64*
C[C@@H]1CN([C@@H](C)CO)S(=O)(=O)c2ccc(C3=CCCCC3)cc2O[C@@H]1CN(C)C(=O)c1ccccc1	108*	1	-29	x	84	93	27	70*
COc1ccc(NC(=O)Nc2ccc3c(c2)C(=O)N([C@@H](C)CO)C[C@H](C)[C@@H](CN(C)S(=O)(=O)c2cccs2)OCCCC[C@H](C)O3)cc1	-8	1	-74	x	x	x	x	x
C[C@H](CO)N1C[C@H](C)[C@H](CN(C)Cc2ccc(C(F)(F)F)cc2)Oc2c(NC(=O)Nc3cccc4ccccc34)cccc2C1=O	111*	-3	-39	x	103*	73	34	30*
C[C@@H]1CCCCO[C@@H](CN(C)S(=O)(=O)c2ccc(Cl)cc2)[C@@H](C)CN([C@H](C)CO)C(=O)c2cc(NS(=O)(=O)c3ccc(F)cc3)ccc2O1	68	0	-38	x	x	x	x	x
C[C@H](CO)N1C[C@H](C)[C@H](CN(C)S(C)(=O)=O)Oc2cc(C3=CCCCC3)ccc2S1(=O)=O	88	-1	29	x	x	x	x	x
N#C[C@H]1[C@H](c2ccc(-c3ccc(F)cc3)cc2)[C@@H](CO)N1C(=O)Cc1ccccc1	u	0	-9	x	98*	49	40*	96*
C[C@@H]1CN([C@@H](C)CO)S(=O)(=O)c2ccc(/C=C/c3ccccc3)cc2O[C@@H]1CN(C)C	36	-1	-35	0	x	x	x	x
Cc1noc(C)c1NC(=O)Nc1cccc2c1O[C@@H](CN(C)Cc1ccc(C(=O)O)cc1)[C@@H](C)CN([C@@H](C)CO)C2=O	-106	10	22	2	x	x	x	x
C[C@@H]1CCCCO[C@H](CN(C)C(=O)c2ccccc2)[C@@H](C)CN([C@@H](C)CO)C(=O)c2cc(NC(=O)Nc3ccc(C(F)(F)F)cc3)ccc2O1	u	0	-92*	-1	107*	110*	-5	-9
CCC(=O)N1CCCCN2[C@@H](CO)[C@@H](c3ccc(/C=C/c4ccccc4)cc3)[C@@H]2C1	118*	-3	-23	x	99*	80	7	105*
COc1ccc(CN(C)C[C@H]2OCCCC[C@H](C)Oc3ccc(NC(=O)C4CCCCC4)cc3C(=O)N([C@H](C)CO)C[C@H]2C)cc1	107*	2	-53	9	73	35	5	26*
O=C(C[C@H]1CC[C@@H](NC(=O)Cc2cccnc2)[C@@H](CO)O1)NCc1ccc2c(c1)OCO2	-49	1	-30	0	x	x	x	x
CC(C)C#Cc1ccc2c(c1)O[C@H](CN(C)C(=O)C1CCCCC1)[C@H](C)CN([C@@H](C)CO)S2(=O)=O	90	5	-1	-2	x	x	x	x
O=C(Cc1ccccc1)N1CC[C@H]2[C@H](CO)Nc3ccc(C#Cc4ccccc4)cc3[C@H]21	119*	-3	-30	x	105*	57	14	75*
O=C(Nc1ccccc1)N1CCCCN2[C@H](CO)[C@@H](c3ccc(C#Cc4cccnc4)cc3)[C@H]2C1	-4	-1	-56	x	x	x	x	x
COc1ccc(-c2cnc3c(c2)C(=O)N([C@@H](C)CO)C[C@@H](C)[C@H](CN(C)C(=O)CN(C)C)O3)cc1	93	0	-21	5	x	x	x	x
COc1ccccc1CNC(=O)C[C@@H]1CC[C@H]2[C@@H](COC[C@@H](O)CN2Cc2cccc(-c3ccncc3)c2)O1	122*	0	x	x	82	93	48*	44*
COc1ccccc1C#Cc1ccc2c(c1)O[C@H](CN(C)Cc1cccnc1)[C@H](C)CN([C@@H](C)CO)S2(=O)=O	x	-3	-32	x	x	x	x	x
CN1c2ccc(-c3cccc(F)c3)cc2[C@H]2[C@H](CCN2C(=O)C2CC2)[C@@H]1CO	117*	10	-8	x	102*	64	-3	u
N#C[C@H]1[C@@H](c2ccc(C#CCC3CCCC3)cc2)[C@H](CO)N1C(=O)CN1CCOCC1	90	-1	-28	x	x	x	x	x
Cc1ccc(S(=O)(=O)Nc2ccc3c(c2)C(=O)N([C@H](C)CO)C[C@@H](C)[C@H](CN(C)Cc2ccc(C(F)(F)F)cc2)OCCCC[C@@H](C)O3)cc1	x	-1	-73	x	x	x	x	x
O=C(C1CCCC1)N1CCCCN2[C@H](CO)[C@H](c3ccc(C#CC4CC4)cc3)[C@H]2C1	113*	x	-21	x	104*	79	4	37*
O=C(C1CCCCC1)N1CC2(C1)[C@@H](c1ccccc1)[C@@H](CO)N2CCC(F)(F)F	x	3	3	x	x	x	x	x
SMILES	T cruzi growth-1	KDM4C inh	Pf Dd2 growth	IDH1 mut inh	T cruzi growth-2	T cruzi growth-3	NIH3T3 tox	3T3 cytotox 2
Cc1noc(C)c1NC(=O)N[C@@H]1CC[C@@H](CC(=O)NCCCN(C)C)O[C@H]1CO	46	0	6	0	x	x	x	x
Cc1noc(C)c1S(=O)(=O)Nc1ccc2c(c1)C(=O)N([C@H](C)CO)C[C@H](C)[C@@H](CN(C)C(=O)NC(C)C)O2	1	1	-10	3	x	x	x	x
C[C@H]1CN([C@@H](C)CO)S(=O)(=O)c2ccc(-c3ccncc3)cc2O[C@@H]1CN(C)Cc1cncnc1	108*	-1	0	0	103*	94	-2	17
COC(=O)C[C@H]1CC[C@@H]2[C@@H](COc3ccc(NC(=O)c4ccc(C(F)(F)F)cc4)cc3C(=O)N2C)O1	36	1	-36	x	x	x	x	x
COc1ccc(-c2ccc3c(c2)[C@@H]2[C@@H](CCN2C(=O)C2CCCCC2)[C@@H](CO)N3C)cc1	99*	0	-62	x	92	108*	6	106*
C[C@@H]1CN([C@H](C)CO)S(=O)(=O)c2ccc(-c3ccccc3F)cc2O[C@H]1CN(C)Cc1ccncc1	116*	0	-42	0	99*	105*	92*	103*
CCCN(C)C[C@H]1OCCCC[C@@H](C)Oc2ccc(NC(=O)Cc3ccccc3)cc2C(=O)N([C@H](C)CO)C[C@H]1C	92	0	-44	0	x	x	x	x
C[C@@H]1CN([C@H](C)CO)S(=O)(=O)c2ccc(C#CC3CCCC3)cc2O[C@H]1CN(C)S(C)(=O)=O	43	-1	-10	-6	x	x	x	x
CCC(=O)N1CCCCN2[C@H](CO)[C@@H](c3ccc(C#Cc4ccccc4F)cc3)[C@@H]2C1	u	-2	-13	x	101*	53	21	104*
